Results published in ChEMBL document CHEMBL1158460, “Heterobiaryl human immunodeficiency virus entry inhibitors” (J Med Chem, 2009).

Columns and labels:
[1] = Cytotoxicity against human U87 cells coexpressing CD4, CxCR4 receptors after 72 hrs; format: cell-based, U-87MG ATCC; details: U87 cells coexpressing CD4 and CXCR4 receptors
[2] = test system: Human immunodeficiency virus 1; assay: Antiviral activity against HIV1 expressed in 293T cells assessed as protection against viral M33 envelope infection in human U87 cells coexpressing CD4, CCR5 receptors after 72 hrs by luciferase reporter gene pseudoviral assay; format: functional, organism-based; details: Human immunodeficiency virus 1, HEK-293T
Summary of the method: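 Pseudovirions carry an R5-using envelope cloned from a primary virus isolate. Anti-HIV-1 activity was taken as the 50% inhibitory dose against these pseudovirions.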

[3] = Inhibition of HIV1 3B recombinant gp120/sCD4 binding interaction by ELISA
Summary of the method: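 Competitive ELISA of soluble CD4 binding to gp120 from HIV IIIB. Bound CD4 was detected with an anti-CD4 monoclonal antibody, then a peroxidase-labelled anti-mouse antibody. The read-out was the 50% inhibitory dose.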

[4] = test system: Human immunodeficiency virus; assay: Antiviral activity against HIV isolate 584.000 066 by replication assay; format: functional, organism-based; details: Human immunodeficiency virus 1, isolate 584.000 066
[5] = test system: Human immunodeficiency virus; assay: Antiviral activity against HIV isolate 584.000 058 by replication assay; format: functional, organism-based; details: Human immunodeficiency virus 1, isolate 584.000 058
[6] = test system: Human immunodeficiency virus; assay: Antiviral activity against HIV isolate 584.000 017 by replication assay; format: functional, organism-based; details: Human immunodeficiency virus 1, isolate 584.000 017
[7] = test system: Human immunodeficiency virus; assay: Antiviral activity against HIV isolate 584.000 227 by replication assay; format: functional, organism-based; details: Human immunodeficiency virus 1, isolate 584.000 227
[8] = test system: Human immunodeficiency virus; assay: Antiviral activity against HIV isolate 584.000 031 by replication assay; format: functional, organism-based; details: Human immunodeficiency virus 1, isolate 584.000 031
[9] = test system: Human immunodeficiency virus; assay: Antiviral activity against HIV isolate 584.000 220 by replication assay; format: functional, organism-based; details: Human immunodeficiency virus 1, isolate 584.000 220
[10] = test system: Human immunodeficiency virus; assay: Antiviral activity against HIV isolate 589.000 033 by replication assay; format: functional, organism-based; details: Human immunodeficiency virus 1, isolate 589.000 033
[11] = test system: Human immunodeficiency virus; assay: Antiviral activity against HIV isolate 584.000 060 by replication assay; format: functional, organism-based; details: Human immunodeficiency virus 1, isolate 584.000 060
[12] = test system: Human immunodeficiency virus; assay: Antiviral activity against HIV isolate 584.000.098 by replication assay; format: functional, organism-based; details: Human immunodeficiency virus 1, isolate 584.000.098
[13] = test system: Human immunodeficiency virus; assay: Antiviral activity against HIV isolate 584.000 030 by replication assay; format: functional, organism-based; details: Human immunodeficiency virus 1, isolate 584.000 030
[14] = test system: Human immunodeficiency virus; assay: Antiviral activity against HIV isolate 584.000 063 by replication assay; format: functional, organism-based; details: Human immunodeficiency virus 1, isolate 584.000 063
[15] = test system: Human immunodeficiency virus; assay: Antiviral activity against HIV isolate 584.000 054 by replication assay; format: functional, organism-based; details: Human immunodeficiency virus 1, isolate 584.000 054

Row | Structure (SMILES) | IC50 [2] | IC50 [3] | CC50 at 72 h [1] | also measured
1 | Cc1nc(-c2ccc(C(=O)C(=O)N3CCN(C(=O)c4ccccc4)C[C@H]3C)cc2)cs1 | 5.4 µM |  | > 40 µM | 
2 | C[C@@H]1CN(C(=O)c2ccccc2)CCN1C(=O)C(=O)c1ccc(-c2cncs2)cc1 | 0.32 µM |  | > 40 µM | 
3 | C[C@@H]1CN(C(=O)c2ccccc2)CCN1C(=O)C(=O)c1ccc(-c2cc[nH]n2)cc1F | 0.046 µM | 1.1 µM | > 40 µM | 
4 | C[C@@H]1CN(C(=O)c2ccccc2)CCN1C(=O)C(=O)c1ccc(-c2cnco2)c(Cl)c1 | < 0.005 µM | 0.236 µM | > 40 µM | 
5 | COc1cc(C(=O)C(=O)N2CCN(C(=O)c3ccccc3)C[C@H]2C)ccc1-c1cc[nH]n1 | 0.056 µM | 2.5 µM | > 40 µM | 
6 | CC(=O)c1cc(-c2ccc(C(=O)C(=O)N3CCN(C(=O)c4ccccc4)CC3C)cc2)cs1 (racemic) | 0.91 µM |  | > 40 µM | 
7 | C[C@@H]1CN(C(=O)c2ccccc2)CCN1C(=O)C(=O)c1ccc(-n2cccn2)cc1 | 1.2 µM | > 7.5 µM | > 40 µM | 
8 | C[C@@H]1CN(C(=O)c2ccccc2)CCN1C(=O)C(=O)c1ccc(-c2cccs2)cc1 | 0.44 µM |  | > 40 µM | 
9 | C[C@@H]1CN(C(=O)c2ccccc2)CCN1S(=O)(=O)c1ccc(-c2ccccn2)s1 | 5.4 µM |  | > 40 µM | 
10 | COc1cnc(-n2ccnn2)c2[nH]cc(S(=O)(=O)N3CCN(C(=O)c4ccccc4)C[C@H]3C)c12 | 0.007 µM | 0.215 µM | > 40 µM | 
11 | Cc1cc(C(=O)C(=O)N2CCN(C(=O)c3ccccc3)C[C@H]2C)ccc1-c1cc[nH]n1 | 0.035 µM | 0.68 µM | > 40 µM | 
12 | Cc1cc(-c2ccc(C(=O)C(=O)N3CCN(C(=O)c4ccccc4)C[C@H]3C)cc2F)on1 | 0.13 µM | > 10 µM | > 40 µM | 
13 | COc1ncc(OC)c2c(C(=O)C(=O)N3CCN(C(=O)c4ccccc4)CC3)c[nH]c12 | 0.026 µM | 2.4 µM | > 40 µM | IC50 [4]: 0.011 µM; IC50 [5]: 0.06 µM; IC50 [6]: > 10 µM; IC50 [7]: 0.022 µM; IC50 [8]: 0.24 µM; IC50 [9]: 0.004 µM; IC50 [10]: 0.034 µM; IC50 [11]: 0.014 µM; IC50 [12]: 0.425 µM; IC50 [13]: 0.03 µM; IC50 [14]: 0.017 µM; IC50 [15]: 7.13 µM
14 | CC1CN(C(=O)c2ccccc2)CCN1C(=O)C(=O)c1ccc(-c2cnn(C)c2)cc1 (racemic) | 0.11 µM |  | > 40 µM | 
15 | C[C@@H]1CN(C(=O)c2ccccc2)CCN1C(=O)C(=O)c1ccc(-c2ccsc2)cc1 | 0.54 µM |  | > 40 µM | 
16 | CC1CN(C(=O)c2ccccc2)CCN1C(=O)C(=O)c1ccc(-c2ccn(C)n2)cc1 (racemic) | 1.8 µM |  | > 40 µM | 
17 | C[C@@H]1CN(C(=O)c2ccccc2)CCN1C(=O)C(=O)c1ccc(-c2cc[nH]n2)cc1O | 2.2 µM | > 10 µM | > 40 µM | 
18 | C[C@@H]1CN(C(=O)c2ccccc2)CCN1C(=O)C(=O)c1ccc(-c2ccccn2)s1 | 13 µM |  | > 40 µM | 
19 | CC1CN(C(=O)c2ccccc2)CCN1C(=O)C(=O)c1ccc(-n2cncn2)cc1 (racemic) | 0.94 µM | > 10 µM | > 40 µM | 
20 | Cc1cc(-c2ccc(C(=O)C(=O)N3CCN(C(=O)c4ccccc4)C[C@H]3C)c(O)c2)on1 | 7.3 µM | > 10 µM | > 40 µM | 
21 | C[C@@H]1CN(C(=O)c2ccccc2)CCN1C(=O)C(=O)c1ccc(-c2cc[nH]n2)cc1N | 0.078 µM | 5.9 µM | > 40 µM | 
22 | C[C@@H]1CN(C(=O)c2ccccc2)CCN1C(=O)C(=O)c1ccc(-c2cc[nH]n2)nc1 | 1 µM | > 10 µM | > 40 µM | 
23 | COc1cc(-c2cc(C)no2)ccc1C(=O)C(=O)N1CCN(C(=O)c2ccccc2)C[C@H]1C | < 0.005 µM | 0.23 µM | > 40 µM | IC50 [4]: 0.273 µM; IC50 [5]: 0.022 µM; IC50 [6]: > 10 µM; IC50 [7]: 1.82 µM; IC50 [8]: 8.97 µM; IC50 [9]: 0.003 µM; IC50 [10]: 0.011 µM; IC50 [11]: 0.017 µM; IC50 [12]: 0.301 µM; IC50 [13]: 0.013 µM; IC50 [14]: 0.025 µM; IC50 [15]: 3.51 µM
24 | COc1cc(-c2ccn[nH]2)ccc1C(=O)C(=O)N1CCN(C(=O)c2ccccc2)C[C@H]1C | < 0.005 µM | 0.56 µM | > 40 µM | 
25 | CC1CN(C(=O)c2ccccc2)CCN1C(=O)C(=O)c1ccc(-n2nccn2)cc1 (racemic) | 0.87 µM | 6.2 µM | > 40 µM | 

Second part, led by results:

Row | IC50 [2] | IC50 [3] | Structure (SMILES) | CC50 at 72 h [1] | also measured
26 | 0.42 µM |  | C[C@@H]1CN(C(=O)c2ccccc2)CCN1C(=O)C(=O)c1ccc(-c2cscn2)cc1 | > 40 µM | 
27 | 6.7 µM | > 10 µM | C[C@@H]1CN(C(=O)c2ccccc2)CCN1C(=O)C(=O)c1ccc(N2CCCC2)cc1 | > 40 µM | 
28 | 0.63 µM | > 10 µM | C[C@@H]1CN(C(=O)c2ccccc2)CCN1C(=O)C(=O)c1ccc(-c2nccs2)cc1 | > 40 µM | 
29 | 0.33 µM | > 10 µM | Cc1cc(-c2ccc(C(=O)C(=O)N3CCN(C(=O)c4ccccc4)C[C@H]3C)cc2)on1 | > 40 µM | 
30 | 2.5 µM |  | C[C@@H]1CN(C(=O)c2ccccc2)CCN1C(=O)C(=O)c1ccc(-c2ccncc2)cc1 | > 40 µM | 
31 | 1.6 µM |  | CC(=O)c1ccc(-c2ccc(C(=O)C(=O)N3CCN(C(=O)c4ccccc4)C[C@H]3C)cc2)s1 | > 40 µM | 
32 | 2 µM |  | C[C@@H]1CN(C(=O)c2ccccc2)CCN1C(=O)C(=O)c1ccc(-c2ncccc2F)cc1 | > 40 µM | 
33 | 0.25 µM | 4.6 µM | C[C@@H]1CN(C(=O)c2ccccc2)CCN1C(=O)C(=O)c1ccc(-c2ccn[nH]2)cc1Cl | > 40 µM | 
34 | 12 µM | > 10 µM | C[C@@H]1CN(C(=O)c2ccccc2)CCN1C(=O)C(=O)c1ccc(N2CCOC2=O)cc1 | > 40 µM | 
35 | 0.83 µM | > 10 µM | COc1cc(C(=O)C(=O)N2CCN(C(=O)c3ccccc3)C[C@H]2C)ccc1-c1cc(C)no1 | > 40 µM | 
36 | 1.1 µM | > 10 µM | Cc1cc(-c2cc[nH]n2)ccc1C(=O)C(=O)N1CCN(C(=O)c2ccccc2)C[C@H]1C | > 40 µM | 
37 | 2.8 µM | > 10 µM | Cc1ccc(-c2ccc(C(=O)C(=O)N3CCN(C(=O)c4ccccc4)C[C@H]3C)cc2)o1 | > 40 µM | 
38 | 0.16 µM | 2.4 µM | CC1CN(C(=O)c2ccccc2)CCN1C(=O)C(=O)c1ccc(-c2cc[nH]n2)cc1 (racemic) | > 40 µM | 
39 | 0.008 µM | 0.93 µM | COc1ccnc2[nH]cc(C(=O)C(=O)N3CCN(C(=O)c4ccccc4)C[C@H]3C)c12 | > 40 µM | IC50 [4]: 0.19 µM; IC50 [5]: 0.038 µM; IC50 [6]: > 10 µM; IC50 [7]: 0.423 µM; IC50 [8]: 8.02 µM; IC50 [9]: 0.005 µM; IC50 [10]: 0.027 µM; IC50 [11]: 0.024 µM; IC50 [12]: 0.394 µM; IC50 [13]: 0.029 µM; IC50 [14]: 0.046 µM; IC50 [15]: 5.53 µM
40 | 23 µM |  | C[C@@H]1CN(C(=O)c2ccccc2)CCN1C(=O)C(=O)c1cccc(-c2ccccn2)c1 | > 40 µM | 
41 | 0.25 µM |  | C[C@@H]1CN(C(=O)c2ccccc2)CCN1C(=O)C(=O)c1ccc(-c2cnco2)cc1 | > 40 µM | 
42 | 1.4 µM |  | CC1CN(C(=O)c2ccccc2)CCN1C(=O)C(=O)c1ccc(-c2cc(N)ncn2)cc1 (racemic) | > 40 µM | 
43 | > 10 µM |  | CNc1cc(-c2cc[nH]n2)ccc1C(=O)C(=O)N1CCN(C(=O)c2ccccc2)C[C@H]1C | > 40 µM | 
44 | 0.05 µM | 0.78 µM | COc1cc(C(=O)C(=O)N2CCN(C(=O)c3ccccc3)C[C@H]2C)ccc1-c1cnco1 | > 40 µM | 
45 | 1.2 µM |  | C[C@@H]1CN(C(=O)c2ccccc2)CCN1S(=O)(=O)c1ccc(-c2cnco2)s1 | > 40 µM | 
